Screening data: PubChem BioAssay, The Scripps Research Institute Molecular Screening Center
GPR7 antagonist: human neuropeptides B/W receptor 1 antagonism; P48145; GPR7-expressing cells, fluorescence antagonist assay; inhibition, % at 4.4 µM; 1.1% of 290,000 active; AID 1861; in the data active = inhibition above about 16%, passing the limit was not always enough;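 also: cells stimulated with the agonist NPW; 0% = agonist with vehicle and 100% = vehicle without agonist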
Target sequence (P48145 whole entry, looked up): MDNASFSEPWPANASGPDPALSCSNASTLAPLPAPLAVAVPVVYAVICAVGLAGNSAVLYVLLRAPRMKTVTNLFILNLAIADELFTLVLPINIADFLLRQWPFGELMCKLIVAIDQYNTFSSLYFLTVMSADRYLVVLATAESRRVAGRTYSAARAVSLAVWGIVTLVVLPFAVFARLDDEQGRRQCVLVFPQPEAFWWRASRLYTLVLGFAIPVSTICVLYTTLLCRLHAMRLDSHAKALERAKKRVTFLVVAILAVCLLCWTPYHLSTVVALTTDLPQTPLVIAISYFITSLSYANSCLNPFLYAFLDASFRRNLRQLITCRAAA
OX1R antag-1: antagonists of human orexin 1 receptor (OX1R); O43613; OX1R-expressing cells, FRET antagonist read-out; inhibition, % at 6.6 µM; 1.8% of 330,000 active; AID 485270; in the data active = inhibition mostly above about 38%, no sharp cut-off; inactive = mostly below about 40%;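 also: 0% = agonist challenge alone and 100% = reference antagonist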
TAAR1 antag: human TAAR1 antagonism. inhibition, % at 3 µM. AID 624466. Q96RJ0. 1.5% of 360,000 active. CHO RD-HGA16 TAAR1, Fluo-8 calcium fluorescence, antagonist;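 active = inhibition above a per-plate cutoff, the mean inhibition of test compounds on that plate plus 3 SD, cut at about 49% in these data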;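 also: 0% = DMSO plus EC80 beta-PEA response and 100% = DMSO alone without agonist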
Target sequence (Q96RJ0 whole entry, looked up): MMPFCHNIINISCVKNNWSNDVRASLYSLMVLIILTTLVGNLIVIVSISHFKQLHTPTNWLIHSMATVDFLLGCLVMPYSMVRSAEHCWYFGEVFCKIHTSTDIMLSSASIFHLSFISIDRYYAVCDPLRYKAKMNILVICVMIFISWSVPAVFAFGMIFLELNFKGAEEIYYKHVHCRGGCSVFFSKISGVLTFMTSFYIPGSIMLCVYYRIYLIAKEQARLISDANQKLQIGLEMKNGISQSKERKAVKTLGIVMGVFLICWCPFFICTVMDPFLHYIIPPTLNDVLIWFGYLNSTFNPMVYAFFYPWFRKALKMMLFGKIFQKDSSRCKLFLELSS
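Test system – hTAAR1-expressing CHO RD-HGA16 cells, Gα16-coupled · Also added – β-PEA at EC80 concentration, post-compound challenge · Compound – 3 µM, single point · Incubation – dye loading 75 min at 37 °C, then 30 min room temperature · Measured by – Fluo-8 intracellular calcium dye fluorescence, real-time kinetic reads · Benchmarks – vehicle and agonist controls · Replicates – singlicate, one well per test compound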
CHO parental Ca: counter-screen: ATP calcium response change in parental CHO cells | parental CHO-K1, ATP-induced calcium, Fluo-8 fluorescence | AID 463079 | 0.63% of 330,000 active | inhibition, % at 5.6 µM;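 active = inhibition above that plate's mean sample inhibition plus 3 SD, cut at about 26% in these data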;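 also: 0% = ATP-challenged DMSO wells and 100% = DMSO wells without ATP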
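Assay system: parental CHO cells; Read-out basis: percent inhibition of ATP-evoked calcium rise, normalized to controls; Benchmarks: ATP and no-ATP DMSO wells; Compound dosing: single nominal dose of 5.6 µM per compound; Signal: Fluo-8 calcium dye fluorescence; Also added: ATP as calcium-mobilizing challenge; Repeats: singlicate.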
TAAR1 agonist: agonists of human TAAR1; CHO RD-HGA16 TAAR1, Fluo-8 calcium fluorescence; vehicle wells 0%, saturating PEA agonist 100%; activation, % at 3 µM; 0.99% of 360,000 active;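 active = activation above the mean activation of all test compounds in the run plus 3 SD, cut at about 38% in these data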
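Repeats: no replicates (n 1) | Material: CHO-derived RD-HGA16 cells with stable Gα16 and human TAAR1 | Technique: Kinetic Fluo-8 calcium fluorescence | Schedule: 17-24 h seeding, 75 min 37 °C dye, 30 min RT | Evaluation: % activation from peak over basal fluorescence ratio, DMSO-to-PEA scaled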
OX1R antag-2: antagonists of human orexin 1 receptor. 0.43% of 330,000 active. CHO/OX1R cells, Fluo-8 calcium fluorescence, orexin A. inhibition, % at 5 µM. O43613;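 active = inhibition above its plate's threshold, mean inhibition of all tested compounds on the plate plus 3 SD, cut at about 37% in these data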;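 also: 0% = orexin A challenge wells and 100% = SB-334867-A antagonist wells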
GPR7 antag conf: human GPR7 antagonism, confirmation assay | GPR7-expressing cells, calcium fluorescence antagonist mode | shares compounds with GPR7 antagonist | inhibition, % at 4.4 µM | AID 1952 | 52% of 2,400 active; in the data active = inhibition above about 24%;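 also: stimulated with the GPR7 agonist NPW; 0% = agonist plus vehicle and 100% = vehicle alone without agonist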
MCHR1 antag: MCHR1 (human) antagonism in GPR7 counter-screen; shares compounds with GPR7 antagonist; MCHR1-expressing cells, fluorescence antagonist assay; inhibition, % at 4.4 µM; 62% of 2,400 active;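 also: 0% = vehicle with agonist and 100% = vehicle without agonist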
nonsel antag count: nonselective antagonism, TAAR1 counter-screen. shares compounds with TAAR1 antag. counterscreen cell line, calcium fluorescence, antagonist mode. inhibition, % at 3 µM. 77% of 2,400 active. AID 651780;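 also: CHO-Ga16 host cells stimulated with ATP at an EC80 level; 0% = agonist EC80 plus vehicle and 100% = vehicle without agonist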
TAAR1 antag conf: human TAAR1 antagonism, confirmed | shares compounds with TAAR1 antag | TAAR1-expressing cells, fluorescence antagonist read-out | inhibition, % at 3 µM | 40% of 2,400 active | AID 651785; in the data active = inhibition above about 49%;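 also: CHO-Ga16 host cells challenged with agonist PEA near its EC80; 0% = agonist at EC80 plus vehicle and 100% = vehicle with no agonist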
Ga16 ag counter-1: nonselective Ga16 agonist in TAAR1 antagonist counter-screen; shares compounds with TAAR1 antag; Ga16-expressing cells, calcium fluorescence, agonist counterscreen; activation, % at 3 µM; 18% of 2,400 active; AID 651953; in the data active = activation above about 12%;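 also: 0% = vehicle wells and 100% = saturating stimulus response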
TAAR1 ag counter: TAAR1 agonism, antagonist counter-screen. AID 651955. activation, % at 3 µM. hTAAR1 cell line, fluorescence activation, agonist mode. 2% of 2,400 active. shares compounds with TAAR1 antag; in the data active = activation above about 37%;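 also: CHO cells stably expressing TAAR1 with calcium dye readout; 0% = DMSO vehicle and 100% = full agonist response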
TAAR1 ag confirm: human TAAR1 agonism, confirmed; shares compounds with TAAR1 agonist; CHO RD-HGA16 TAAR1, Fluo-8 calcium fluorescence; scaled: DMSO 0%, maximal phenethylamine 100%; activation, % at 3 µM; 82% of 2,400 active; AID 651783;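 active = activation above a cutoff set at the run's mean compound activation plus 3 SD, cut at about 39% in these data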
Ga16 ag counter-2: nonselective agonist in parental cells, TAAR1 agonist counter-screen; CHO-Ga16 parental, Fluo-8 calcium fluorescence; normalized to maximal ATP response, DMSO zero; shares compounds with TAAR1 agonist; 50% of 2,400 active; AID 651787; activation, % at 3 µM;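 active = activation above the run cutoff, the mean activation over all tested wells plus 3 SD, cut at about 12% in these data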;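 also: 0% = DMSO wells and 100% = maximal ATP response on the peak over basal ratio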
TAAR1 desensitize: TAAR1 response desensitization, agonist counter-screen | CHO RD-HGA16 hTAAR1, Fluo-8 calcium, beta-PEA response inhibition | AID 651951 | shares compounds with TAAR1 agonist | inhibition, % at 3 µM | 46% of 2,400 active;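 active = inhibition above the run cutoff, the mean inhibition of all test compounds plus 3 SD, cut at about 49% in these data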;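 also: beta-PEA stimulus applied at its EC80; loss of beta-PEA calcium signal after compound pretreatment read as receptor desensitization; 0% = DMSO with beta-PEA at EC80 and 100% = DMSO alone without agonist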
Ga16 nonsel ant: counter-screen for TAAR1 agonists: nonselective Ga16 antagonists; inhibition, % at 3 µM; AID 651952; shares compounds with TAAR1 agonist; 39% of 2,400 active; CHO-Ga16 ATP-induced calcium, Fluo-8 fluorescence;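 active = inhibition above the plate's mean compound inhibition plus 3 SD, computed per plate, cut at about 22% in these data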;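 also: 0% = EC80 ATP with DMSO and 100% = DMSO wells without ATP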
An asterisk follows results filed as active. Only some compounds are listed: those with a hit (about 4.6% of all), similar ones and a draw of the others. Rule as the data show it, unless noted: active = inhibition above about 22%; inactive = the rest.

Screening C[C@@H]1CN([C@H](C)CO)C(=O)c2c(c3ccccc3n2C)-c2ccccc2CO[C@@H]1CN(C)C(=O)CCN(C)C returned TAAR1 antag -17 and TAAR1 agonist 0.
c1ccc(CNc2ncnc3c2cnn3Cc2ccccc2)cc1 was read as GPR7 antagonist 28*, OX1R antag-1 19, TAAR1 antag 7, CHO parental Ca 3, TAAR1 agonist 102*, OX1R antag-2 -8, GPR7 antag conf 53*, MCHR1 antag 51*, TAAR1 ag confirm 82*, Ga16 ag counter-2 47*, TAAR1 desensitize 48 and Ga16 nonsel ant 25*.
Screening CC1(C)CC(C(CCN(Cc2ccccc2)C(=O)c2ccco2)c2ccc(F)cc2)CCO1 (centres undefined) returned GPR7 antagonist 31*, OX1R antag-1 8, TAAR1 antag 73*, CHO parental Ca -10, TAAR1 agonist 5, OX1R antag-2 -3, GPR7 antag conf 37*, MCHR1 antag 60*, nonsel antag count 41*, TAAR1 antag conf 54*, Ga16 ag counter-1 6 and TAAR1 ag counter 0.
For Cc1cc(/C=N\NC(=O)COc2cccc3cccnc23)c(C)n1-c1ccccc1 the results were GPR7 antagonist 1, OX1R antag-1 20, TAAR1 antag 10, CHO parental Ca -20, TAAR1 agonist 5 and OX1R antag-2 -32.
For CC(C)NC(=O)Nc1cccc2c1O[C@H](CN(C)C(=O)Nc1ccccc1)[C@@H](C)CN([C@H](C)CO)C2=O the results were OX1R antag-1 -1, TAAR1 antag 18, CHO parental Ca -10, TAAR1 agonist 14 and OX1R antag-2 -9.
O=C(NCCS(=O)(=O)NCCc1ccccc1)c1ccc2c(c1)OCO2 was read as OX1R antag-1 13, CHO parental Ca -4, OX1R antag-2 -13, Ga16 ag counter-2 0 and Ga16 nonsel ant 7.
Screening Cc1ccccc1-c1nc(CS(=O)(=O)CC(=O)NC2CCCCC2C)c(C)o1 (centres undefined) returned GPR7 antagonist -21, OX1R antag-1 17, TAAR1 antag -23, CHO parental Ca -26, TAAR1 agonist 3 and OX1R antag-2 -46.
`O=C(Nc1ccc2c(c1)CCCN2C(=O)c1cccs1)c1c(F)cccc1Cl` gave GPR7 antagonist 26*, OX1R antag-1 14, TAAR1 antag 59*, CHO parental Ca -8, TAAR1 agonist 1, OX1R antag-2 -18, GPR7 antag conf 16, MCHR1 antag 41*, nonsel antag count 22*, TAAR1 antag conf 43, Ga16 ag counter-1 8 and TAAR1 ag counter 13.
Screening CCOc1[nH]n(-c2ccc(Cl)cc2)c(=O)c1C=Nc1ccc(C)cc1 returned GPR7 antagonist 0.
Screening COc1ccc(OC)c(NC(=O)c2cccc(N3C(=O)C4C5C=CC(C6CC56)C4C3=O)c2)c1 (centres undefined) returned GPR7 antagonist 24*, OX1R antag-1 9, TAAR1 antag 75*, CHO parental Ca -7, TAAR1 agonist 11, OX1R antag-2 -31, GPR7 antag conf 22, MCHR1 antag 69*, nonsel antag count 46*, TAAR1 antag conf 62*, Ga16 ag counter-1 13* and TAAR1 ag counter 10.
COc1cc(-c2c(C#N)c(N)nc3c2CCCC3)ccc1O was read as GPR7 antagonist -6, OX1R antag-1 1, TAAR1 antag -5, CHO parental Ca -18, TAAR1 agonist 7 and OX1R antag-2 -29.
`CC(O)[C@H]1CC[C@H]2[C@@H]3CC[C@H]4C[C@H](O)CC[C@]4(C)[C@H]3[C@H](O)C[C@]12C` (some centres undefined) gave OX1R antag-1 13, TAAR1 antag 1, CHO parental Ca -11, TAAR1 agonist 14 and OX1R antag-2 3.
CCCC(=O)NC(=S)Nc1ccc(S(=O)(=O)Nc2ccc(OCC)cc2)cc1 was read as GPR7 antagonist 29*, OX1R antag-1 3, TAAR1 antag 34, CHO parental Ca 5, TAAR1 agonist 74*, OX1R antag-2 13, GPR7 antag conf 53*, MCHR1 antag 67*, TAAR1 ag confirm 85*, Ga16 ag counter-2 35*, TAAR1 desensitize 66* and Ga16 nonsel ant 39*.
CC1(c2ccc(OC(F)F)cc2)NC(=O)N(CC(=O)Nc2ccccc2)C1=O (centres undefined) was read as GPR7 antagonist 89*, OX1R antag-1 1, TAAR1 antag 99*, CHO parental Ca 49*, TAAR1 agonist 148*, OX1R antag-2 52*, GPR7 antag conf 85*, MCHR1 antag 84*, TAAR1 ag confirm 139*, Ga16 ag counter-2 92*, TAAR1 desensitize 101* and Ga16 nonsel ant 73*.
